Reference: ChEMBL document CHEMBL1122035, “Preparation and evaluation of 2-substituted anthraquinones based on the anthracyclines” (1982)

Tests used:
[1] = test system: Nucleic Acid; experiment: DNA binding property and activity expressed as K; format: nucleic-acid assay
Outline: (§1)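 Absorbance read at the unbound-drug λmax after 5-min equilibration, against a buffer blank. K and n were obtained by nonlinear regression of absorbance against cumulative DNA volume, using a one- or two-site model.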

[2] = test system: Mus musculus; experiment: In vivo antitumor activity against P-388 leukemia in mice at the dose of 100 mg/kg.; format: functional
Outline: (§2)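 P-388 leukemia in mice; compounds given as hydrochloride salts. Screening was done by the NCI Drug Research and Development Program. Result expressed as T/C (%).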

[3] = test system: Nucleic Acid; experiment: DNA binding property and activity expressed as Kn; format: nucleic-acid assay; outline: as §1
[4] = test system: Mus musculus; experiment: In vivo antitumor activity against P-388 leukemia in mice at the dose of 5 mg/kg.; format: functional; outline: as §2
[5] = test system: Mus musculus; experiment: In vivo antitumor activity against P-388 leukemia in mice at the dose of 50 mg/kg.; format: functional; outline: as §2
[6] = test system: Mus musculus; experiment: In vivo antitumor activity against P-388 leukemia in mice at the dose of 200 mg/kg.; format: functional; outline: as §2
[7] = test system: Mus musculus; experiment: In vivo antitumor activity against P-388 leukemia in mice at the dose of 40 mg/kg.; format: functional; outline: as §2

| Compound | K [1] | Kn [3] | T/C [2] | T/C [4] | T/C [5] | T/C [6] | T/C [7] |
| --- | --- | --- | --- | --- | --- | --- | --- |
| CCN(CC)CCCC(C)NC(=O)c1ccc2c(c1O)C(=O)c1ccccc1C2=O.Cl (stereo not given) | 78000 M⁻¹ | 10100 M⁻¹ |  | 106% |  |  |  |
| CN(C)CCCNC(=O)c1ccc2c(c1O)C(=O)c1ccccc1C2=O.Cl | 78000 M⁻¹ | 9400 M⁻¹ |  |  | 118% |  |  |
| CCN(CC)CCNC(=O)c1ccc2c(c1)C(=O)c1ccccc1C2=O.Cl |  |  |  |  |  | 119% |  |
| CN(C)CCCNC(=O)c1ccc2c(c1)C(=O)c1ccccc1C2=O.Cl | 59000 M⁻¹ | 11000 M⁻¹ |  |  |  | 115% |  |
| CCN(CC)CCCC(C)NC(=O)c1ccc2c(c1)C(=O)c1ccccc1C2=O.Cl (stereo not given) |  |  |  |  |  | 127% |  |

The next lines start with results.

| K [1] | Kn [3] | Compound | T/C [2] | T/C [4] | T/C [5] | T/C [6] | T/C [7] |
| --- | --- | --- | --- | --- | --- | --- | --- |
| 529000 M⁻¹ | 100000 M⁻¹ | CCN(CC)CCNC(=O)Cc1cc(O)c2c(c1O)C(=O)c1ccccc1C2=O.Cl | 106% |  |  |  |  |
| 127000 M⁻¹ | 29000 M⁻¹ | CCN(CC)CCCNC(=O)Cc1cc(O)c2c(c1O)C(=O)c1ccccc1C2=O.Cl |  |  | 108% |  |  |
| 92000 M⁻¹ | 12900 M⁻¹ | CCN(CC)CCCNC(=O)c1ccc2c(c1O)C(=O)c1ccccc1C2=O |  |  |  |  |  |
| 289000 M⁻¹ | 75000 M⁻¹ | CN(C)CCNC(=O)Cc1cc(O)c2c(c1O)C(=O)c1ccccc1C2=O.Cl | 118% |  |  |  |  |
| 46000 M⁻¹ | 9100 M⁻¹ | CCN(CC)CCNC(=O)c1ccc2c(c1O)C(=O)c1ccccc1C2=O |  |  |  |  |  |
| 259000 M⁻¹ | 65000 M⁻¹ | CN(C)CCCNC(=O)Cc1cc(O)c2c(c1O)C(=O)c1ccccc1C2=O.Cl |  |  | 106% |  |  |
| 308000 M⁻¹ | 49000 M⁻¹ | CCN(CC)CCCC(C)NC(=O)Cc1cc(O)c2c(c1O)C(=O)c1ccccc1C2=O.Cl (stereo not given) |  |  |  |  | 125% |
